Values after ≈ are worked out from the molar mass of the structure shown.

One data set deals with Mus musculus. Nature of the data set: Dose normalised AUC in po dosed mouse. Format: ADME, organism-based. The note with it: in vivo.
Data set [1] can be described thus: Oral bioavailability in mouse. Type of data set: ADME, organism-based. Conditions: in vivo.
The nature of data set [2]: Clearance in po dosed mouse. Format: ADME, organism-based. Conditions: in vivo.
Data set [3] has as its system Candida albicans. Kind of data set: Antifungal activity against Candida albicans MY1055 infected in DBA/2 mouse assessed as reduction in kidney fungal burden measured per gram of tissue at 6.25 mg/kg, po bid for 2 days post infection measured after 4 days relative to sham-treated control. Format: functional. The method in brief: (§1)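 DBA/2 mice were given 3.0 × 10^4 CFU of C. albicans MY1055 iv into the lateral tail vein in 0.2 mL. Dosing ip or po, bid for 2 days, began 15–30 min after challenge, with a sham-treated control for each route and diluent. At day 4, paired kidneys (4–5 mice/group) were homogenized in saline, serially diluted and plated on SD agar (35 °C, 30–48 h). Mean CFU/g was compared with sham.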

Data set [4] concerns Candida albicans. Kind of data set: Antifungal activity against Candida albicans MY1055 infected in DBA/2 mouse assessed as reduction in kidney fungal burden measured per gram of tissue at 12.5 mg/kg, po bid for 2 days post infection measured after 4 days relative to sham-treated control. Format: functional. The method, boiled down:
as §1

The test system of data set [5] is Candida albicans. Kind of data set: Antifungal activity against Candida albicans MY1055 infected in DBA/2 mouse assessed as reduction in kidney fungal burden measured per gram of tissue at 25 mg/kg, po bid for 2 days post infection measured after 4 days relative to sham-treated control. Format: functional. The method, boiled down: as §1
Data set [6] concerns Candida albicans. Nature of the data set: Antifungal activity against Candida albicans MY1055 infected in DBA/2 mouse assessed as reduction in kidney fungal burden measured per gram of tissue at 12.5 mg/kg, ip bid for 2 days post infection measured after 4 days relative to sham-treated control. Conditions: route intraperitoneal. Type of data set: functional. The method in brief: as §1

Data set [7] has as its system Candida albicans. Nature of the data set: Antifungal activity against Candida albicans. Type of data set: functional.
A short description of data set [8]: Inhibition of Candida albicans beta-1,3-glucan synthase assessed as [3H]UDPG incorporation after 60 mins by scintillation counting. The method in brief:
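C. albicans glucan synthase was incubated for 60 min at 22 °C in 50 mM HEPES pH 7.5 with 0.5 mM 3H-UDPG (6000–8000 dpm/nmol), 10% glycerol, 1.5 mg/mL BSA, 25 mM KF, 1 mM EDTA and GTP-γ-S. Enzyme was set to give 3–6 nmol incorporation. Compounds were added as threefold DMSO dilutions. The reaction was stopped with 20% TCA and chilled, and glucan was collected on GF/C filters, water-washed and scintillation counted.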

Data set [9] deals with Candida albicans. Kind of data set: Antifungal activity against Candida albicans MY1055 after 24 hrs by NCCLS microdilution method. Format: functional. Conditions: MY1055, 24 h. (Dilution methods test growth across graded concentrations, often in twofold steps.)
The nature of data set [10]: Inhibition of Candida albicans MY1055 beta-1,3-glucan synthase assessed as [3H]UDPG incorporation after 60 mins.

With `CN[C@@](C)(CO[C@H]1[C@H](n2ncnc2-c2ccncc2)C[C@@]23COC[C@]1(C)[C@@H]2CC[C@H]1C3=CC[C@@]2(C)[C@H](C(=O)O)[C@@](C)([C@H](C)C(C)C)CC[C@]12C)C(C)(C)C`, the AUC/dose in the data set on Mus musculus worked out at 0.62 µM·kg·h/mg. Moreover, the bioavailability (usually dose-corrected exposure relative to a reference, in per cent) in data set [1] was determined as 42%. This molecule returned a clearance in [2] of 16 mL/min/kg. Moreover, the deltalog10CFU in the data set with Candida albicans [3] is -2.72; in the data set with Candida albicans [4] it was -3.88; in the data set on Candida albicans [5], -4.25; in the data set with Candida albicans [6] it was -4.37. Besides, in the data set on Candida albicans [7], 0.03 µg/mL (≈ 0.0403 µM) was the least that counted as inhibitory (MIC). The IC50 (in general, the point on the concentration scale where inhibition reaches its midpoint) in data set [8] is 0.002 µg/mL (≈ 0.00269 µM).

With `CC(C)[C@@H](C)[C@@]1(C)CC[C@]2(C)[C@H]3CC[C@@H]4[C@@]5(COC[C@@]4(C)[C@@H](OC[C@@]4(C)CCCN4C)[C@H](n4ncnc4-c4ccncc4)C5)C3=CC[C@@]2(C)[C@@H]1C(=O)O`, the deltalog10CFU was -0.9 in the data set on Candida albicans [3], -1.4 in the data set on Candida albicans [4], -2 in the data set on Candida albicans [5] and -1.8 with Candida albicans [6]. It took 0.125 µg/mL (≈ 0.172 µM) to inhibit growth against Candida albicans [7] (MIC). Also, the IC50 in data set [8] was 0.0064 µg/mL (≈ 0.00879 µM).

As for `CC(C)[C@@H](C)[C@@]1(C)CC[C@]2(C)[C@H]3CC[C@@H]4[C@@]5(COC[C@@]4(C)[C@@H](OC[C@H]4CCCN4)[C@H](n4ncnc4-c4ccncc4)C5)C3=CC[C@@]2(C)[C@@H]1C(=O)O`, the AUC/dose in the data set with Mus musculus was determined as 0.03 µM·kg·h/mg. For the same molecule, in data set [1], the bioavailability amounted to 1.7%. The same molecule yielded a clearance in data set [2] of 16.3 mL/min/kg. The deltalog10CFU with Candida albicans [3] is reported as -0.27; with Candida albicans [4], -1.81; in the data set on Candida albicans [5], -2.09; with Candida albicans [6] it was -1.69. For the same molecule, it took 0.5 µg/mL (≈ 0.714 µM) to inhibit growth in the data set with Candida albicans [7] (MIC). In addition, in [8], the IC50 was 0.022 µg/mL (≈ 0.0314 µM).

`CC(C)[C@@H](C)[C@@]1(C)CC[C@]2(C)[C@H]3CC[C@@H]4[C@@]5(COC[C@@]4(C)[C@@H](OC[C@@]4(C)CCCN4)[C@H](n4ncnc4-c4ccncc4)C5)C3=CC[C@@]2(C)[C@@H]1C(=O)O` displayed an AUC/dose in the data set with Mus musculus of 0.06 µM·kg·h/mg. The bioavailability in data set [1] stood at 4.7%. In data set [2], the clearance is 19.2 mL/min/kg. Moreover, the deltalog10CFU was -2.16 with Candida albicans [5] and -2.83 with Candida albicans [6]. Besides, the MIC (usually the smallest concentration in the dilution series that meets the test's criterion for growth inhibition) in the data set on Candida albicans [7] was 0.125 µg/mL (≈ 0.175 µM). Further, in data set [8], the IC50 was 0.004 µg/mL (≈ 0.0056 µM).

Take `CC(=O)O[C@@H]1C[C@]23C4=CC[C@@]5(C)[C@H](C(=O)O)[C@@](C)([C@H](C)C(C)C)CC[C@]5(C)[C@H]4CC[C@H]2[C@@](C)(COC3O)[C@H]1O[C@@H]1O[C@H](CO)[C@@H](O)[C@H](O)[C@H]1O` (stereo not given in full) [ENFUMAFUNGIN]: the MIC against Candida albicans [9] was determined as 0.2 µg/mL (≈ 0.282 µM). In addition, in data set [10], the IC50 is 0.05 µg/mL (≈ 0.0705 µM).

Take `CC(C)[C@@H](C)[C@@]1(C)CC[C@]2(C)[C@H]3CC[C@@H]4[C@@]5(COC[C@@]4(C)[C@@H](OC[C@H]4CCCN4C)[C@H](n4ncnc4-c4ccncc4)C5)C3=CC[C@@]2(C)[C@@H]1C(=O)O`: the AUC/dose in the data set with Mus musculus turned out to be 0.06 µM·kg·h/mg. Also, the bioavailability in data set [1] worked out at 23%. The same molecule registered a clearance in data set [2] of 13.1 mL/min/kg. The deltalog10CFU in the data set on Candida albicans [3] is reported as -1.22; with Candida albicans [4] it was -0.9; with Candida albicans [5] it was -1.14; with Candida albicans [6], -1.84. This molecule yielded an MIC in the data set with Candida albicans [7] of 0.5 µg/mL (≈ 0.7 µM). Besides, the IC50 in data set [8] came to 0.019 µg/mL (≈ 0.0266 µM).

Consider `CC(C)[C@@H](C)[C@@]1(C)CC[C@]2(C)[C@H]3CC[C@@H]4[C@@]5(COC[C@@]4(C)[C@@H](OC[C@@H]4CCCN4)[C@H](n4ncnc4-c4ccncc4)C5)C3=CC[C@@]2(C)[C@@H]1C(=O)O`, for which the deltalog10CFU in the data set on Candida albicans [3] was -0.4; with Candida albicans [4], -0.26; in the data set with Candida albicans [5], -1.32; in the data set on Candida albicans [6], -2.18. In the data set on Candida albicans [7], this molecule showed an MIC of 1 µg/mL (≈ 1.43 µM). For the same molecule, in data set [8], the IC50 was 0.018 µg/mL (≈ 0.0257 µM).

Take `CC(C)[C@@H](C)[C@@]1(C)CC[C@]2(C)[C@H]3CC[C@@H]4[C@@]5(COC[C@@]4(C)[C@@H](OC[C@@H]4CCCN4C)[C@H](n4ncnc4-c4ccncc4)C5)C3=CC[C@@]2(C)[C@@H]1C(=O)O`: the minimal inhibitory concentration (MIC) in the data set on Candida albicans [7] was determined as 1 µg/mL (≈ 1.4 µM). In addition, the IC50 in [8] came out at 0.061 µg/mL (≈ 0.0854 µM).

The values are drawn from ChEMBL document CHEMBL2163260, “Synthesis and biological evaluation of antifungal derivatives of enfumafungin as orally bioavailable inhibitors of β-1,3-glucan synthase” (Bioorg Med Chem Lett, 2012).
